Data reported in PubChem BioAssay AID489030 (Sanford-Burnham Center for Chemical Genomics, 2010).
In all, about 330,000 compounds went through this assay and about 2,400 (0.73%) were called active. Rule for the calls: active = inhibition of at least 40% at 20 µM; inactive = the rest. This excerpt belongs to a sample that is enriched for actives.

Target: Apoptotic protease-activating factor 1 (Homo sapiens) (UniProt O14727)
Assay: blockers of Apaf-1-driven caspase-3 activation – biochemical, DEVD-Rh110 fluorescence, uHTS, primary screen (AID 489030);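 note: plate controls were DMSO wells for no effect and DEVD-CHO caspase inhibitor wells for full effect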
Conditions: reconstituted apoptosome caspase-3 activity, at 20 µM, active compounds read high
Method in brief: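 Medium: Hepes buffer, pH 7.5 / System: biochemical Apaf-1 apoptosome reconstitution / Measured by: Rh110 fluorescence, excitation 480 nm, emission 540 nm / Times: compound with Apaf-1, dATP, procaspase-3 30 min, then 50 min reaction, room temperature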

Sequence of Apoptotic protease-activating factor 1 (Homo sapiens) (O14727 whole entry, looked up): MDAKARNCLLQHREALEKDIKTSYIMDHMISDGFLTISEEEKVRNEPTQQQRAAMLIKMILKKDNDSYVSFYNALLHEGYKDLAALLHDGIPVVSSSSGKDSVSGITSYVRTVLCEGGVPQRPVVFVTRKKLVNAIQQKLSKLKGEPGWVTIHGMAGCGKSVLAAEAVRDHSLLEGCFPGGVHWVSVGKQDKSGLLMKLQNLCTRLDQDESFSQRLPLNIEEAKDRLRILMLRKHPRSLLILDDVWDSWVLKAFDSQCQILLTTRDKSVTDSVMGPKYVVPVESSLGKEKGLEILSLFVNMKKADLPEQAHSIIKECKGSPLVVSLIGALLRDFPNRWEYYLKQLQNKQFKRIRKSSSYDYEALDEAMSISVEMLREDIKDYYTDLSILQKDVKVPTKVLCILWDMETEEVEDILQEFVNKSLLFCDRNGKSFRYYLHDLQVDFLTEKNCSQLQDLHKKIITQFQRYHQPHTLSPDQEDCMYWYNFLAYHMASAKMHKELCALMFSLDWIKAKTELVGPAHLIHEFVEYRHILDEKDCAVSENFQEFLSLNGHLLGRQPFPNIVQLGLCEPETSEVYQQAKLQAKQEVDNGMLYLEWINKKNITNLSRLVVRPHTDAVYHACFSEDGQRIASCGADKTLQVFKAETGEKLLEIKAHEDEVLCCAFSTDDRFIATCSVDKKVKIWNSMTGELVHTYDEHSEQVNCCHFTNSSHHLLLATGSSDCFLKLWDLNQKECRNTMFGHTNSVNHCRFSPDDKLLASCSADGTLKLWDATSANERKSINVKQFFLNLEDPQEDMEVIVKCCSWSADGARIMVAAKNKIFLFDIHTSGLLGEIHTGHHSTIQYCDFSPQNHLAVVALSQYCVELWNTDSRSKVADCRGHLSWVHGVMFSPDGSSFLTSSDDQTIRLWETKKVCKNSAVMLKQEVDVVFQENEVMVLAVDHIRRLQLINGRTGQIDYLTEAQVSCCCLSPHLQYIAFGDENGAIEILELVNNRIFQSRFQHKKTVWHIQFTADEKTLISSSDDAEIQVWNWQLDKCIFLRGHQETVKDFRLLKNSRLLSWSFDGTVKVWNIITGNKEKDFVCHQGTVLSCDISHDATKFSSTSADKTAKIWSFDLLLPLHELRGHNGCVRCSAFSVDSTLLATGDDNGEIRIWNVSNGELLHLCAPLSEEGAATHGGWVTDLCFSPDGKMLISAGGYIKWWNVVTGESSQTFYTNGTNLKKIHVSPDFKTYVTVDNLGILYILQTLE

Row | SMILES | inhibition
1 | C=CCOc1c(Br)cc(/C=N\n2nnnc2N)cc1OC | 2.56% (inactive)
2 | CCOC(=O)C1CCN(C(=O)c2ccccc2N(C)S(=O)(=O)c2ccccc2)CC1 | 2.95% (inactive)
3 | Cc1ccc2c(Cl)c(C(=O)NCCCn3ccnc3)sc2c1 | 10.1% (inactive)
4 | O=C(/C=C/c1ccc([N+](=O)[O-])cc1)NCCSCc1ccco1 | -3.53% (inactive)
5 | O=S1(=O)CCC(NC(=S)SCc2ccccc2Br)C1 (centres undefined) | 8.21% (inactive)
6 | Cc1cc(C)n(-c2nc(SCC(=O)N3CCCC3)c3c4c(sc3n2)CCCC4)n1 | 43.6% (active)
7 | Cc1nn2cc(-c3ccc(Cl)cc3)cnc2c1Br | -6.41% (inactive)
8 | C=CCC[C@H](Cc1ccc(F)cc1)C(=O)OC[C@@H](Cc1c[nH]c2ccccc12)NC(=O)[C@H](CC=C)CC(=O)N[C@H](CO)Cc1ccccc1 | 1.18% (inactive)
9 | Cc1c(-c2nn(C)c(=O)c3ccccc23)oc2ccc(F)cc2c1=O | 82% (active)
10 | O=C(CCC(=O)c1ccccc1)NCc1cccc(C(F)(F)F)c1 | 6.79% (inactive)
11 | CC(OC(=O)c1ccc(NS(=O)(=O)c2ccc3[nH]c(=O)[nH]c3c2)cc1)C(=O)Nc1cccc(Cl)c1Cl (centres undefined) | 14% (inactive)
12 | CCOC(=O)Cc1cc(=O)[nH]c(/N=C(\N)Nc2ccc(OC)cc2)n1 | -3.54% (inactive)
13 | CC1=C(C(=O)OCc2ccccc2)C(c2ccc(C(F)(F)F)cc2)NC(=O)N1CCCCCC(=O)O (centres undefined) | 19.6% (inactive)
14 | COc1ccc(S(=O)(=O)N(C)C)cc1NC(=O)CSc1ncccn1 | -1.98% (inactive)
15 | COc1ccc2sc(N(CCCN(C)C)C(=O)c3ccc(S(=O)(=O)N(C)C4CCCCC4)cc3)nc2c1 | 24% (inactive)
16 | CC(C)(C)NC(=O)CN(C(=O)c1csnn1)c1ccccc1-c1ccccc1 | -0.459% (inactive)
17 | C=CCNc1nc(N)c(C(=C(C#N)C#N)c2ccccc2)s1 | 10.1% (inactive)
18 | O=C(CCC(=O)OCC(F)(F)C(F)F)NCc1ccccc1 | -13% (inactive)
19 | Cc1cc(N=Nc2ccc3ccccc3c2)ccc1O | 4.6% (inactive)
20 | Cc1ccc(NC(=O)C(C)c2cccc(C(=O)c3ccccc3)c2)cc1 (centres undefined) | -10.9% (inactive)
21 | Cc1ccc(-n2[nH]c(C)c(/C=N/NC(=O)c3cccc([N+](=O)[O-])c3)c2=O)cc1C | 25.4% (inactive)
22 | CC[C@@H](C)[C@@H]1CN([C@@H](C)CN2CCC[C@H]2CN2C(N)=NC[C@H]2C(C)C)C(=N)N1CCc1ccc(Cl)c(Cl)c1 | 25.3% (inactive)
23 | Cc1ccc(C(=O)N/N=C\c2cc(Br)c(Br)o2)cn1 | 75.4% (active)
24 | COCCNC(=O)Nc1ccc2nc(-c3ccco3)c(-c3ccco3)nc2c1 | 64.8% (active)
25 | Cc1cc(C)c(NC(=S)N2CCCC2C(=O)O)c(C)c1 (centres undefined) | -0.801% (inactive)
26 | Cc1occc1C(=O)N/N=C/c1ccc(-c2cccc([N+](=O)[O-])c2)o1 | 10.6% (inactive)
27 | O=C(CCCN1CCc2[nH]c3ccc(F)cc3c2C1)c1ccc(F)cc1 | 65% (active)

Row | SMILES | inhibition
28 | CCCCn1c(N)c(N(CCOC)C(=O)c2cccc(OCc3ccccc3)c2)c(=O)[nH]c1=O | 0.864% (inactive)
29 | O=C1Nc2ccc([N+](=O)[O-])cc2C1=Nc1cccc(CO)c1 | 41.2% (active)
30 | O=C(NCCCNCc1ccccc1)c1ccc(/C=N/O)nc1 | 6.05% (inactive)
31 | CCOc1ccc2[nH]c(=O)c(C(c3nnnn3CCOC)N3CCOCC3)cc2c1 (centres undefined) | -3.2% (inactive)
32 | CCn1cc(CN2CCC(C(=O)Nc3cccc(-c4cccc(Cl)c4)c3)CC2)cn1 | 33.8% (inactive)
33 | NC(N)=NCCCc1cn(CC(=O)N2CCNCC2)nn1 | 40.2% (active)
34 | c1ccc(CSc2nnc(-c3ccco3)c(-c3ccco3)n2)cc1 | 49.6% (active)
35 | CN(CC(=O)Nc1ccc(F)cc1)C(=O)c1ccc(-c2ccc(Cl)cc2)o1 | 22% (inactive)
36 | COC(=O)[C@@H](Cc1ccccc1)NC(=O)NCCc1ccccc1 | -5.88% (inactive)
37 | O=C(N/N=C\c1cc(Br)c(Br)o1)C1COc2ccccc2O1 (centres undefined) | 6.95% (inactive)
38 | Cc1cccc(/C(N)=N/OC(=O)c2ccccc2Cl)c1 | 11.3% (inactive)
39 | CCOC(=O)COn1c(=O)c(-c2ccc(OCC)cc2)[n+]([O-])c2ccccc21 | 9.6% (inactive)
40 | Cc1ccc(S(=O)(=O)c2c(N)n(C)c3nc4ccccc4nc23)cc1 | -405% (inactive)
41 | COc1ccccc1C(=O)NCCC(=O)N(C)Cc1cccnc1 | -4.28% (inactive)
42 | CCCC(NS(=O)(=O)c1ccc(OC)cc1)C(=O)O (centres undefined) | -6.54% (inactive)
43 | Cc1nn(C)cc1N1C(=O)c2cccc3c(N)ccc(c23)C1=O | 12.4% (inactive)
44 | Cc1ccc(C)c(Cn2cnc3c(oc4ccccc43)c2=O)c1 | -9.64% (inactive)
45 | N#Cc1c(N2CCCCC2)nc(N)c2c(N)nc(SCC(=O)O)cc12 | 96% (active)
46 | CCSc1sc(CC)cc1C=O | -7.54% (inactive)
47 | Cc1cc2oc(=O)cc(CN3CCN(Cc4ccccc4)CC3)c2cc1C | 17.9% (inactive)
48 | O=C(c1ccccc1)c1cccn1CC(=O)N1CCN(c2ccc(F)cc2)CC1 | 5.66% (inactive)
49 | O=C(COC(=O)c1ccc(O)cc1O)NNC(=O)c1cccs1 | -6.93% (inactive)
50 | O=C(NCc1ccccn1)c1ccc2nc(-c3ccco3)c(-c3ccco3)nc2c1 | 60.6% (active)
51 | CCC(=O)NCc1cc(-c2nn(C)c(=O)c3ccccc23)ccc1OC | -10.9% (inactive)
52 | COc1ccc(-n2nc3c(N4CCC(C(=O)NCc5ccccc5)CC4)nnc(C)c3c2C)cc1 | 7.29% (inactive)
53 | O=C(Nc1cccc(Cl)c1Cl)c1ccccc1NC(=O)C1CC=CCC1C(=O)O (centres undefined) | -3.06% (inactive)
54 | CCCN=C1N(C)C[C@@H]2[C@@H]3C(=O)N(Cc4ccccc4)C(=O)[C@@H]3[C@](C)(C(=O)OC)N12 | 11.4% (inactive)

Row | SMILES | inhibition
55 | CCCCCCCCCCOC(=O)Cn1c(COc2cccc(OC)c2)[n+](C)c2ccccc21 | 65.3% (active)
56 | COc1ccccc1N=C1SC(C)CN1C(=O)C1CCC1 (centres undefined) | 3.12% (inactive)
57 | COc1ccc(Cn2cccc(NC(=O)Nc3ccc(C#N)cc3)c2=O)cc1 | -0.047% (inactive)
58 | CCCC[C@@H]1CN=C(N)N1CCc1cc(C(F)(F)F)cc(C(F)(F)F)c1 | 52.3% (active)
59 | CN(C)/C(CN1CCCCC1)=C1\N=C(c2ccccc2)OC1=O | -0.998% (inactive)
60 | Cc1cccc(/C=N/NC(=O)CNc2cccc3ccccc23)n1 | 8.96% (inactive)
61 | CCOC(=O)CN1CCC(c2ccccc2)CC1 | -14.9% (inactive)
62 | CCCCNC(=O)C(C)N(CCN(C)C)C(=O)CCCN1C(=O)NC(c2ccc(Cl)cc2)C(C(=O)OCc2ccccc2)=C1C (centres undefined) | 57.1% (active)
63 | CCN(CC(=O)NCc1cccs1)C(=O)c1ccc(OC)c(S(=O)(=O)N2CCOCC2)c1 | 5.14% (inactive)
64 | CC(=O)n1c(C=Nc2ccccc2)c(O)c2ccccc21 | 5.41% (inactive)
65 | O=[N+]([O-])c1ccc(N(CCO)Cc2ccccc2)c([N+](=O)[O-])c1 | 5.52% (inactive)
66 | CCCCN(C(=O)C1=NN(c2cc(C)ccc2C)C(=O)CC1)c1c(N)n(CCC)c(=O)[nH]c1=O | -17% (inactive)
67 | O=C(Nc1cc(S(=O)(=O)N2CCOCC2)ccc1N1CCOCC1)c1c(F)cccc1Cl | -5.54% (inactive)
68 | S=C(NCc1ccco1)NCc1ccccc1Cl | 10.3% (inactive)
69 | O=C(CN1CCCCCC1)Nc1c(Cl)cc(Cl)cc1Cl | -0.605% (inactive)
70 | Cc1cccc(OCC(=O)NC2CC(C)(C)NC(C)(C)C2)c1 | 0.115% (inactive)
71 | CC(=O)Nc1ccc(Nc2cc(C)nc(Nc3ccc(NC(C)=O)cc3)n2)cc1 | 46.2% (active)
72 | CC1CN(C(=S)Nc2cccc(F)c2)CC(C)O1 (centres undefined) | -7.38% (inactive)
73 | CCC/C=C(\CCC)C(NC(=O)Cc1ccccc1)c1ccc(C(=O)OC)cc1 (centres undefined) | 7.48% (inactive)
74 | COCCc1nn2c(=O)cc(COC(=O)c3cc(OC)c(OC)c(OC)c3)nc2s1 | -4.08% (inactive)
75 | O=C(Nc1ccc(N2CCOCC2)cc1)c1ccc(-c2ccccc2[N+](=O)[O-])o1 | 2.89% (inactive)
76 | CN(C(=O)CCNC(=O)Cn1ccc2ccccc2c1=O)c1ccc(Br)cc1 | 3.8% (inactive)
77 | COc1ccccc1C1C(C#N)=C(N)Oc2c1c(-c1ccccc1)nn2-c1ccccc1 (centres undefined) | 42.2% (active)
78 | CC(C)CNC(=O)/C=C/C(=O)O | -2.85% (inactive)
79 | COc1ccc(C2=NS(=O)(=O)N(C)C(C(=O)NC(C)c3ccccc3)=C2)cc1 (centres undefined) | 1.57% (inactive)
